# Assay results reported in ChEMBL document CHEMBL1944515 (J Med Chem, 2012).
# Activity calls are given as the source filed them. The calls are words filed in the database; no cut-off is given here.
# Columns and labels:
# HeLa [1] = experiment: Induction of apoptosis in human HeLa cells assessed as increase in annexin-V positive apoptotic cells after 24 to 48 hrs by FITC conjugated annexin-V/PI staining-based flow cytometry; assay type: functional, cell-based
# Method in brief: (§1)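 Flow cytometry of HeLa cells after 24 or 48 h exposure, double-stained with annexin-V-FITC and propidium iodide. Excitation at 488 nm, emission at 525 nm (FITC) and 585 nm (PI). Quadrants scored as live, early apoptotic, late apoptotic or necrotic cells.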
# HeLa [2] = experiment: Induction of ROS production in human HeLa cells at 50 to 100 nM after 24 to 48 hrs by H2-DCFDA staining-based flow cytometry; assay type: functional, cell-based
# Method in brief: (§2)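 HeLa cells were exposed for 24 or 48 h, then stained with hydroethidine or H2-DCFDA for ROS and read by flow cytometry. DMSO ≤0.25%. Mean ± SEM of three independent experiments.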
# HeLa [3] = experiment: Induction of mitochondrial depolarization in human HeLa cells assessed as JC1 monomer level after 48 hrs by JC1-based fluorescent staining (reference value: 0.8%); assay type: functional
# Method in brief: (§3)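 Mitochondrial membrane potential in HeLa cells after 24 or 48 h incubation, measured with the JC-1 dye by flow cytometry. Aggregates read as red (590 nm) and monomers as 530 nm; output is the percentage of depolarized cells. Mean ± SEM of three independent experiments.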
# LoVo [4] = experiment: Resistance ratio of IC50 for human doxorubicin-resistant LoVo cells to human LoVo cells; assay type: functional
# HeLa [5] = experiment: Induction of cell cycle arrest in human HeLa cells assessed as increase in cyclin B1 expression at 50 to 100 nM after 24 to 48 hrs by Western blot analysis; assay type: functional, cell-based
# Method in brief: (§4)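 HeLa cells were treated for 24 or 48 h, washed in ice-cold PBS and lysed on ice for 30 min; lysates were spun at 15000g, 4 °C. 20 μg protein per lane on SDS-PAGE (7.5–15%), then PVDF. Blocked overnight at 4 °C, primary antibodies 2 h at room temperature, peroxidase secondary 60 min, ECL detection. Blots were reprobed for β-actin as loading control.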
# LoVo [6] = experiment: Cytotoxicity against human LoVo cells after 72 hrs by MTT assay; assay type: functional, cell-based
# Method in brief: (§5)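 Cells seeded at 8 × 10^3 per well and left 18 h at 37 °C, 5% CO2, then given fresh medium with compound at a range of concentrations for 72 h; DMSO at most 0.25% final. Viability read by MTT relative to 0.25% DMSO-treated cells. […] LoVoDoxo kept in Ham's F12 with 0.1 μg/mL doxorubicin; A549-T12 kept in DMEM with 12 nM paclitaxel.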
# A549 = experiment: Resistance ratio of IC50 for human A549-T12 cells to IC50 for human A549 cells; assay type: functional
# HeLa [7] = experiment: Induction of necrosis in human HeLa cells assessed as necrotic cells at 100 nM after 48 hrs by FITC conjugated annexin-V/PI staining-based flow cytometry (reference value: 0.7%); assay type: functional; method in brief: as §1
# Jurkat = experiment: Cytotoxicity against human Jurkat cells after 72 hrs by MTT assay; assay type: functional, cell-based
# Method in brief: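 8 × 10^3 cells/well were preincubated 18 h at 37 °C, 5% CO2, then given graded concentrations for 72 h, with final DMSO not above 0.25%. Viability was read by MTT. […] Mean ± SE from at least three experiments.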
# HeLa [8] = experiment: Induction of apoptosis in human HeLa cells assessed as decrease in cdc25c level at 50 to 100 nM after 24 hrs by Western blot analysis; assay type: functional, cell-based; details: in the assay text read “48 hrs” for “24 hrs”; method in brief: as §4
# HeLa [9] = experiment: Induction of ROS production in human HeLa cells at 50 to 100 nM after 24 to 48 hrs by HE staining-based flow cytometry; assay type: functional, cell-based; method in brief: as §2
# HL-60 = experiment: Cytotoxicity against human HL60 cells after 72 hrs by MTT assay; assay type: functional, cell-based; details: HL-60, 72 h
# HeLa [10] = experiment: Induction of apoptosis in human HeLa cells assessed as decrease in Bcl2 protein level at 50 to 100 nM after 48 hrs by Western blot analysis; assay type: functional, cell-based; method in brief: as §4
# HeLa [11] = experiment: Induction of cell cycle arrest in human HeLa cells assessed as increase in G2/M phase cells at 30 nM after 24 hrs by flow cytometry; assay type: functional, cell-based
# Method in brief: (§6)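 5 × 10^5 exponentially growing HeLa cells were treated with 15–250 nM for 24 h, fixed in ice-cold 70% ethanol, then treated with lysis buffer containing RNase A and 0.1% Triton X-100. PI staining of DNA content, read by flow cytometry. Mean ± SEM of three independent experiments.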
# HT-29 [12] = experiment: Anticancer activity against human HT-29 cells xenografted in BALB/c nude mouse assessed as reduction in tumor volume at 100 mg/kg, ip administered on days 0,2 and 4 measured on day 24 relative to vehicle treated control; assay type: functional; set-up: scale not given: the % may be the effect or the level left; details: route intraperitoneal
# Method in brief: (§7)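 HT-29 cells in log phase, resuspended in serum-free RPMI 1640 at 1 × 10^7 cells/mL, inoculated 0.2 mL subcutaneously in the back of nude mice. At ~300 mm3, 18 mice were randomized to vehicle or two treatment groups. Dosing: 100 mg/kg in DMSO, ip at 0.01 mL/g, on days 0, 2 and 4. Tumor volume by caliper as (LW2)/2 and body weight recorded; n = 6 per group, mean ± SEM.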
# CCRF-CEM = experiment: Resistance ratio of IC50 for human CEM/VBL100 cells to IC50 for human CEM cells; assay type: functional
# [13] = Cytotoxicity against human A549-T12 cells after 72 hrs by MTT assay; assay type: functional, cell-based; details: A549, 72 h; method in brief: as §5
# HeLa [14] = experiment: Induction of apoptosis in human HeLa cells assessed as caspase9 activation at 50 to 100 nM after 24 to 48 hrs by Western blot analysis; assay type: functional, cell-based; method in brief: as §4
# HeLa [15] = experiment: Induction of apoptosis in human HeLa cells assessed as viable cells at 100 nM after 48 hrs by FITC conjugated annexin-V/PI staining-based flow cytometry (reference value: 86.7%); assay type: functional; details: read-out: Activity; method in brief: as §1
# HeLa [16] = experiment: Induction of cell cycle arrest in human HeLa cells assessed as increase in G2/M phase cells after 24 hrs by flow cytometry; assay type: functional, cell-based; method in brief: as §6
# HeLa [17] = experiment: Induction of apoptosis in human HeLa cells assessed as change in Bax protein expression at 50 to 100 nM after 24 to 48 hrs by Western blot analysis; assay type: functional, cell-based; method in brief: as §4
# HeLa [18] = experiment: Cytotoxicity against human HeLa cells after 72 hrs by MTT assay; assay type: functional, cell-based
# HeLa [19] = experiment: Induction of apoptosis in human HeLa cells assessed as caspase3 activation at 50 to 100 nM after 24 to 48 hrs by Western blot analysis; assay type: functional, cell-based; method in brief: as §4
# HeLa [20] = experiment: Induction of cell cycle arrest in human HeLa cells assessed as decrease in S phase cells at 15 to 250 nM after 24 hrs by flow cytometry; assay type: functional, cell-based; method in brief: as §6
# HT-29 [21] = experiment: Cytotoxicity against human HT-29 cells after 72 hrs by MTT assay; assay type: functional, cell-based; details: HT-29, 72 h
# Mus musculus = experiment: Toxicity in BALB/c nude mouse assessed as change in body weight at 100 mg/kg, ip administered on days 0,2 and 4 measured after 1 week relative to control; assay type: organism-based; set-up: dose 100 mg/kg, route intraperitoneal; details: in vivo, 168 h; method in brief: as §7
# HeLa [22] = experiment: Induction of mitochondrial depolarization in human HeLa cells after 24 to 48 hrs by JC1-based fluorescent staining; assay type: functional, cell-based; method in brief: as §3
structure (smiles),measurement,setting,value
CCOc1ccc(-c2nnnn2-c2cc(OC)c(OC)c(OC)c2)cc1,Activity,HeLa [1],Dose-dependent effect
same,Activity,HeLa [2],Active
same,Activity,HeLa [3],19.1%
same,Ratio IC50,LoVo [4],0.64
same,Activity,HeLa [5],Active
same,IC50,LoVo [6],1.1 nM
same,Ratio IC50,A549,1
same,Activity,HeLa [7],1.8%
same,IC50,Jurkat,0.16 nM
same,Activity,HeLa [8],Active
same,Activity,HeLa [9],Active
same,IC50,HL-60,1.3 nM
same,Activity,HeLa [10],Active
same,Activity,HeLa [11],Active
same,Activity,HT-29 [12],66%
same,Ratio IC50,CCRF-CEM,0.2
same,IC50,[13],8.2 nM
same,Activity,HeLa [14],Active
same,viability at 0.1 µM,HeLa [15],36.1%
same,Activity,HeLa [16],Dose-dependent effect
same,Activity,HeLa [17],inactive
same,IC50,HeLa [18],1.9 nM
same,Activity,HeLa [19],Active
same,Activity,HeLa [20],Active
same,IC50,HT-29 [21],2.8 nM
same,Activity,Mus musculus,Non-toxic
same,Activity,HeLa [22],Dose-dependent effect
